Assay results reported in ChEMBL document CHEMBL3588831, “Synthesis and in Vivo Evaluation of [123I]Melanin-Targeted Agents” (J Med Chem, 2015).

Assays:
[1] = Retention time of the compound by HPLC method; format: physicochemical
[2] = Drug distribution in thyroid gland of C57BL/6J mouse bearing mouse B16F0 cells at 18 to 20 MBq, iv after 72 hrs by SPECT imaging study; format: ADME, organism-based; conditions: in vivo
Summary of the method: (§1)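 Female C57BL/6J mice (5–6 weeks) were inoculated s.c. on the left flank with 3 × 10^5 B16F0 cells in PBS and used after 11 days, with tumors 2–12 mm. Each received 18–20 MBq in 100 μL by lateral tail vein (n = 3 per tracer). Planar SPECT was done under isoflurane at 10–60 min, 3, 6, 24, 48 and 72 h. ROI pixel values were decay-corrected.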

[3] = Drug distribution in eyes of C57BL/6J mouse bearing mouse B16F0 cells at 18 to 20 MBq, iv measured over 72 hrs by SPECT imaging study; format: ADME, organism-based, Eye; conditions: in vivo; summary of the method: as §1
Brain [4] = experiment: Drug distribution in brain of C57BL/6J mouse bearing mouse B16F0 cells at 18 to 20 MBq, iv measured over 72 hrs by SPECT imaging study; format: ADME, organism-based; conditions: in vivo
Summary of the method: (§2)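 Female C57BL/6J mice bearing s.c. B16F0 tumors (11 days growth) received 18−20 MBq in 100 μL via lateral tail vein (n = 3). Isoflurane anesthesia (5% induction, 2−2.5% maintenance) on a 37 °C heating pad. Planar γ-camera imaging at 10−60 min (5 min frames), 3 and 6 h, 24, 48 and 72 h. Radioactivity localization assessed visually.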

[5] = Drug distribution in thyroid gland of C57BL/6J mouse bearing mouse B16F0 cells at 18 to 20 MBq, iv after 24 hrs by SPECT imaging study; format: ADME, organism-based; conditions: in vivo; summary of the method: as §1
[6] = Drug distribution in thyroid gland of C57BL/6J mouse bearing mouse B16F0 cells at 18 to 20 MBq, iv after 3 hrs by SPECT imaging study; format: ADME, organism-based; conditions: in vivo; summary of the method: as §1
Brain [7] = experiment: Drug distribution in brain of C57BL/6J mouse bearing mouse B16F0 cells at 18 to 20 MBq, iv within 1 hr by SPECT imaging study; format: ADME, organism-based; conditions: in vivo; summary of the method: as §2

Retention_time [1] [min]	Drug uptake [2]	Drug uptake [3]	Drug uptake (Brain [4])	Drug uptake [5]	Drug uptake [6]	Drug uptake (Brain [7])	Compound
15.9	Active	Active	Not Active	–	–	–	O=C1c2ccccc2CN1CC(=O)N1C[C@@H]2C[C@H]1CN2Cc1ccc([123I])cc1
14.5	Active	Active	Not Active	–	–	–	O=C(CN1Cc2ccccc2C1=O)N1CCCN(Cc2ccc([123I])cc2)CC1
17.3	–	Active	Not Active	–	–	–	O=C(CN1Cc2ccccc2C1=O)N1CCN(Cc2ccc([123I])cc2)CC1
16	–	Active	Not Active	Active	–	–	O=C(c1cccnc1)N1CCN(Cc2ccc([123I])cc2)CC1
15.7	–	Active	Active	–	Active	Active	CCN(CC)CCNC(=O)c1cnc2cc([123I])ccc2n1
